# Screens deposited in PubChem BioAssay by Broad Institute.
# Shown are actives, neighbours in structure and some others; about 3.8% of the full set was active somewhere.
# DENV2 CPE: inhibitors of DENV2 cytopathic effect; AID 651640; CPE inhibition, % at 9.99 µM; actives 1.7% (n = 350,000); DENV2-infected cells, cytopathic effect rescue, plate reader; in the data active means CPE inhibition above about 20%, passing the limit was not always enough; inconclusive means no clear call, values can overlap the other calls; tested in BHK-21 cells;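 further: 0% = median of neutral control wells and 100% = median of positive control wells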
# ARNT TACC3 PPI: disruptors of human ARNT/TACC3 interaction; Q9Y6A5; inhibition, % at 9.99 µM; AlphaScreen His-ARNT PAS-B/GST-TACC3 binding, luminescence; TACC3 fragment carries E629A point mutation; actives 0.66% (n = 390,000); AID 623870;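 active means mean inhibition of replicates at least 50% and at least half of replicates each reaching 50%; inconclusive means half or more replicates reach 50% but mean below 50%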;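 further: 0% = complete ARNT plus TACC3 wells and 100% = ARNT alone without TACC3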
# FGF22 binding: binders of recombinant human FGF22 by thermal shift | Q9HCT0 | SYPRO orange fluorescence; percent of sucrose octasulfate shift, DMSO zero | activity (Tm shift, normalised), % at 9.99 µM | actives 1.5% (n = 340,000) | AID 651658;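 active means mean Tm shift, scaled 0 neutral to 100 positive control, at about 1.3% or above, every replicate too, limit read from the data; inconclusive means no clear call, values can overlap the other calls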
# Target sequence (Q9HCT0 whole entry, looked up): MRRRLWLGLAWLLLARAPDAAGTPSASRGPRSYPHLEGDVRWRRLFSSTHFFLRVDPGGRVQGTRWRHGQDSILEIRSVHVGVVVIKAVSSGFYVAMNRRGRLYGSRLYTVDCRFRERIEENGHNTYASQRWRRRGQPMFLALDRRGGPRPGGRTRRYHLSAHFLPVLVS
# FN deposit inh: fibronectin deposition inhibition; AH1F fibroblasts, Alexa488-fibronectin deposition fluorescence, overnight; inhibition, % at 12.6 µM; actives 0.086% (n = 350,000); AID 743247;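 active means mean inhibition across replicates of 30% or more, regardless of how many single replicates reach that level; inconclusive means mean under 30% yet at least half of replicates reach 30%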;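 further: positive control wells lacked labelled fibronectin entirely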
#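 Assay system: AH1F fibroblasts assembling fluorescent fibronectin matrix; Amount: 10000 AH1F cells per well; Buffer or medium: DMEM, 2% serum; Probe or stimulus: Alexa488-fibronectin, 24 nM final in well; Doses: single compound dose, delivered by pin transfer; Incubation: 1 h adhesion, overnight exposure; Measured by: fluorescence 485/525 nm; Read-out: fibronectin deposition inhibition.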
# XiGFP reactiv: X-chromosome reactivation activator; AID 743238; activation, % at 7.58 µM; XiGFP mouse fibroblasts, % GFP-positive cells imaging, 3 d; cells co-treated with 5-aza-dC sensitizer; scaled so ellipticine positive control = 100%; actives 0.055% (n = 360,000);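 active means mean normalized replicate activation at least 10% and every replicate at or above 10%; inconclusive means only one of the two criteria met; inactive means mean below 10% and not all replicates reach 10%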;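 further: 0% = median of on-plate neutral control wells and 100% = ellipticine 6 µM median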
#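 Assay system: SV40-immortalized XiGFP fibroblast cells, line 68-5-11; buffer or medium: DMEM plus 5-aza-dC sensitizer; compound: one concentration, pinned; timing: compounds 3 days, fix/stain 15 min at room temperature; benchmarks: positive control ellipticine, 6 µM final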
# SIRT5 inh: blocks human SIRT5 desuccinylation of peptide; Q9NXA8; Purified SirT5, succinyl-peptide AMC, trypsin-coupled fluorescence; inhibition, % at 15 µM; actives 1.1% (n = 330,000); AID 652115; in the data active means inhibition above about 15%; inconclusive means no clear call, values can overlap the other calls
# Target sequence (Q9NXA8 whole entry, looked up): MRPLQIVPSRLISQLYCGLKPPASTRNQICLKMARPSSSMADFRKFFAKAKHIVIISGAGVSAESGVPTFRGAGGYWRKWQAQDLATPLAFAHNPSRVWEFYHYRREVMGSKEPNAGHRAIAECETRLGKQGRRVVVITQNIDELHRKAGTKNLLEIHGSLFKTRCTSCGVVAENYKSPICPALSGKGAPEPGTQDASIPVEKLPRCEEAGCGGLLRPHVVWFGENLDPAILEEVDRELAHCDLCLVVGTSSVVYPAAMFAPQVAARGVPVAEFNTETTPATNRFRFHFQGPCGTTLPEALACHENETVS
# An asterisk follows results filed as active; ? = inconclusive; / = no result shown; ! = a repeat was not active.
SMILES,DENV2 CPE,ARNT TACC3 PPI,FGF22 binding,FN deposit inh,XiGFP reactiv,SIRT5 inh
O=S(=O)(c1ccc(Cl)cc1)N1[C@@H]2CNC[C@H]1C2c1ccc(-c2cccc(F)c2)cc1 (some centres not stated),-8,/,0,-15,0,4
COc1ccc(/C=C2/C(=O)N(c3nc4ccccc4s3)N=C2CSc2ccc(Cl)cc2)cc1,-6,13,0,0,0,18*
O=c1[nH]nc(SCc2nc3ccccc3s2)n1C1CC1,2,1,43*,7,0,1
COc1ccc(NC(=O)Nc2cccc3c2O[C@@H](CN(C)S(=O)(=O)c2ccc(Cl)cc2)[C@H](C)CN([C@@H](C)CO)C3=O)cc1,5,1,-1,/,0,-3
COc1ccc(C2=Nc3ccccc3N(C(=O)Cc3cc(OC)cc(OC)c3)C2C(=O)NC(C)C)cc1 (configuration not stated),19,/,0,-10,0,/
COc1ccc(-c2cnc3c(c2)C(=O)N([C@H](C)CO)C[C@H](C)[C@@H](CN(C)C(=O)Cc2ccccn2)O3)cc1,2,-1,0,/,-2,-2
CCCCn1c(N)c(N(CCC(C)C)C(=O)C2CC(=O)N(c3ccc4c(c3)OCCO4)C2)c(=O)[nH]c1=O (configuration not stated),-9,-10,0,-9,0,1
CN(C)S(=O)(=O)c1ccc(C(=O)Nc2nnc(-c3ccco3)o2)cc1,-7,/,0,/,0,16*
Cc1nc(Cc2nnc(SCC(=O)N3CC(=O)Nc4ccccc43)o2)cs1,-2,/,0,11,0,-1
Cc1noc(C)c1NC(=O)N(C)C[C@H]1OCCCC[C@@H](C)Oc2ccc(NS(=O)(=O)c3ccccc3)cc2C(=O)N([C@@H](C)CO)C[C@@H]1C,-11,-1,/,2,0,-3
CCC(=O)N1CC2(C1)[C@H](c1ccccc1)[C@@H](CO)N2C(=O)NC(C)C,29*,/,0,/,0,0
CNC(=O)N/N=C(\N)c1ccccn1,4,44,0,6,0,6
COc1ccc(NC(=O)N(C)C[C@H]2Oc3c(NC(=O)c4nc5ccccc5s4)cccc3C(=O)N([C@H](C)CO)C[C@@H]2C)cc1,?,0,0,-3,0,0
O=C(Nc1nnc(C2=COCCO2)o1)c1ccc([N+](=O)[O-])cc1,9,41*,0,8,0,0
COc1ccc(CNC(=O)c2cc(=O)c3ccc(C)c(C)c3o2)cc1,9,-11,0,1,0,-3
C[C@@H]1CN([C@H](C)CO)C(=O)c2cc(-c3ccccc3F)cnc2O[C@H]1CN(C)Cc1ccc(F)cc1,29*,/,0,0,0,5
CCc1ccc(S(=O)(=O)Nc2cccc(-c3ccc4nncn4n3)c2)s1,0,39,43*,-18,0,4
CC1(C)OC2CC3C4CCC5=CC(=O)CCC5(C)C4(F)C(O)CC3(C)C2(C(=O)CO)O1 (configuration not stated),-11,-17,44*,-6,0,/
CCN(C[C@H]1N[C@@](Cc2ccccc2)(C(=O)OC)[C@H]2C(=O)N(C)C(=O)[C@@H]12)C(=O)c1ccccc1,-4,1,0,3,0,-6
Cc1cc2ccccn2c1C(=O)c1ccc(F)cc1,0,11,0,5,0,-1
Cc1ccc(-n2c(=O)[nH]c3c(oc4ccccc43)c2=O)cc1,-1,-6,0,31*,0,-3
